The record followed here is ChEMBL document CHEMBL2375356, “Design, synthesis and biological evaluation of new classes of thieno[3,2-d]pyrimidinone and thieno[1,2,3]triazine as inhibitor of vascular endothelial growth factor receptor-2 (VEGFR-2)” (Eur J Med Chem, 2013).

Series [1] addresses T1, Vascular endothelial growth factor receptor 2 (Homo sapiens, UniProt P35968). Briefly: Inhibition of human recombinant VEGFR2.
In series [2] the test system is HUVEC. Briefly: cells. The note with it: Homo sapiens, 24 h.
In series [3] the target is Vascular endothelial growth factor receptor 1 (Homo sapiens) (UniProt P17948). Briefly: Inhibition of VEGFR1 phosphorylation in growth factor-stimulated HUVEC.
Series [4] deals with Tyrosine-protein kinase receptor UFO (Homo sapiens) (UniProt P30530). Briefly: Inhibition of AXL phosphorylation in growth factor-stimulated HUVEC at 3 uM after 24 hrs.
In series [5] the target is T2, Ephrin type-A receptor 6 (Homo sapiens) (UniProt Q9UF33).
T2 sequence (whole entry): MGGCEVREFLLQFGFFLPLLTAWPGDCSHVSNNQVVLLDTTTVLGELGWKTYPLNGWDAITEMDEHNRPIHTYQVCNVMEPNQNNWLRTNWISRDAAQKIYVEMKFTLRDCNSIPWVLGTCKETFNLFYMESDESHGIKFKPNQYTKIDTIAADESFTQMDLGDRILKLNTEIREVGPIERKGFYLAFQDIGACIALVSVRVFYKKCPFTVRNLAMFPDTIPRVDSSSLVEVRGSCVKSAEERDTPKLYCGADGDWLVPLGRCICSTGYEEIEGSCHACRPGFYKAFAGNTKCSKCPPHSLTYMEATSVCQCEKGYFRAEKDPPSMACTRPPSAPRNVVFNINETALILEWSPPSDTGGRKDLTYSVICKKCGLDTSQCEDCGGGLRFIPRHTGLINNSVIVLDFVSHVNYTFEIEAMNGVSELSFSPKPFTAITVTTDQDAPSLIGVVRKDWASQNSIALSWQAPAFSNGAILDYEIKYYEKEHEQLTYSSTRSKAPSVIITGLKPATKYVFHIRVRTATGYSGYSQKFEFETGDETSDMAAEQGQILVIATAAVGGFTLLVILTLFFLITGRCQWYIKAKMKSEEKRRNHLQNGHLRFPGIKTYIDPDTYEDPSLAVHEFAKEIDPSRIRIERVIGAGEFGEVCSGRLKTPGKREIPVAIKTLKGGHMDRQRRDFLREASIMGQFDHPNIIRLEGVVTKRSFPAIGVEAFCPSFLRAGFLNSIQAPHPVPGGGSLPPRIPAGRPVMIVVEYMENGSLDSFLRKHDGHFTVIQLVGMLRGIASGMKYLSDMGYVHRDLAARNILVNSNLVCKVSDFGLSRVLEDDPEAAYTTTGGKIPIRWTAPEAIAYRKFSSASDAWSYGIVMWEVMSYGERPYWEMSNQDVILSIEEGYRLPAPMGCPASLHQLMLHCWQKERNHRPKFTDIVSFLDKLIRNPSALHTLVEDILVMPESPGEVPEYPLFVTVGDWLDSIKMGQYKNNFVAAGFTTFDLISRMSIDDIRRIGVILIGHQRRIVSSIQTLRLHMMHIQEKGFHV
The series is described as follows: Inhibition of EPHA6 phosphorylation in growth factor-stimulated HUVEC at 3 uM after 24 hrs.

Series [6] addresses T3, Tyrosine-protein kinase receptor TYRO3 (Homo sapiens) (UniProt Q06418).
T3 sequence (whole entry): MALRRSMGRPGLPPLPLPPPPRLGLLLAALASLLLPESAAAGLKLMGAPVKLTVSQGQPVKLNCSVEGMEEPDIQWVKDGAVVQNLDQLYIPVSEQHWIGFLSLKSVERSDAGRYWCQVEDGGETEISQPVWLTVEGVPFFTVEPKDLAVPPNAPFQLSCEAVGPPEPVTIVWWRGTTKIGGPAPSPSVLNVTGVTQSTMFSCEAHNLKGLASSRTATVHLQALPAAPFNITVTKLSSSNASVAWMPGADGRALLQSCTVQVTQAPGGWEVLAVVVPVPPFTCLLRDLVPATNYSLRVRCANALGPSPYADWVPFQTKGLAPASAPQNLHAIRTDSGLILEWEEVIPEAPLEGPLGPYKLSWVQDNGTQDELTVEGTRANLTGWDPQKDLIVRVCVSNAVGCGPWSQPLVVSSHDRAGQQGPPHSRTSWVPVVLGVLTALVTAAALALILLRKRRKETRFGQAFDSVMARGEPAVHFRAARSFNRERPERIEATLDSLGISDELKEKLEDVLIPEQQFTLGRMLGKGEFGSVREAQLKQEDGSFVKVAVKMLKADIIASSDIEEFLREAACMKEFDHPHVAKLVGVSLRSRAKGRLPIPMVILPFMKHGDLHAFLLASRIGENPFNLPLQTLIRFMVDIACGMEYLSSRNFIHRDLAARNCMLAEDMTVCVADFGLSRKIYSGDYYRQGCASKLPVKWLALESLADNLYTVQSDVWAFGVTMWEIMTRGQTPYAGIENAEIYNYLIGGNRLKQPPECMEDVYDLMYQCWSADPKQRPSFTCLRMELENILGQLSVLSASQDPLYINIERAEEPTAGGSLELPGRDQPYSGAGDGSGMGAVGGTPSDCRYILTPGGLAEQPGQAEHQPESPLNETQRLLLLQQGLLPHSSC
The series is described as follows: Inhibition of DTK phosphorylation in growth factor-stimulated HUVEC at 3 uM after 24 hrs.

The target of series [7] is Vascular endothelial growth factor receptor 1 (Homo sapiens) (UniProt P17948). The series is described as follows: Inhibition of VEGFR1 phosphorylation in growth factor-stimulated HUVEC at 3 uM after 24 hrs.
The target in series [8] is Tyrosine-protein kinase transmembrane receptor ROR2 (Homo sapiens) (UniProt Q01974). The series is described as follows: Inhibition of ROR2 phosphorylation in growth factor-stimulated HUVEC at 3 uM after 24 hrs.
The target in series [9] is Tyrosine-protein kinase receptor Tie-1 (Homo sapiens) (UniProt P35590). The series is described as follows: Inhibition of TIE-1 phosphorylation in growth factor-stimulated HUVEC at 3 uM after 24 hrs.
Series [10] concerns the target Epidermal growth factor receptor (Homo sapiens) (UniProt P00533). The series is described as follows: Inhibition of EGFR phosphorylation in growth factor-stimulated HUVEC at 3 uM after 24 hrs.
The target of series [11] is T1, Vascular endothelial growth factor receptor 2. The series is described as follows: Inhibition of VEGFR2 phosphorylation in growth factor-stimulated HUVEC at 3 uM after 24 hrs.
Series [12] concerns HUVEC. Briefly: Cytostatic activity against HUVEC assessed as decrease in metabolic activity after 24 hrs by MTT assay. In kind it is ADME, cell-based, Homo sapiens. In short, it runs like this:
(§1)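 Primary HUVEC (passage ≤5) seeded at 20,000 cells/cm² in complete medium; after 24 h, exposed to test agent (0–100 µM) in RPMI 1640 + 2% heat-inactivated FCS for 24 h. MTT 0.4 mg/mL, 37 °C for 3 h; formazan dissolved in DMSO, absorbance read at 570/630 nm. Expressed as % variation vs untreated medium; mean ± SD, n = 3 in triplicate.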
(In general: Tetrazolium assays rely on reduction of a dye to a coloured formazan, in cell work by metabolically active cells.)

Series [13] has as its system HUVEC. Briefly: Cytotoxicity against HUVEC assessed as decrease in cell viability at 1 to 100 uM after 24 hrs by Hoechst 33258 staining method. In kind it is cell-based. Conditions: human. In short, it runs like this:
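HUVEC seeded at 20,000 cells/cm²; after 24 h, treated with test agent (0–100 µM) in RPMI 1640 + 2% FCS for 24 h. Cells lysed by freezing at −80 °C, lysates incubated with Hoechst 33258 for 1 h with agitation. Fluorescence read at ex 360/em 460 nm; expressed as % variation vs untreated; mean ± SD, n = 3 in triplicate.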

The test system of series [14] is HUVEC. The series is described as follows: Cytostatic activity against HUVEC assessed as decrease in metabolic activity at 100 uM after 24 hrs by MTT assay relative to control. Conditions: human. Type of series: ADME, cell-based. Also noted: scale not given: the % may be the effect or the level left. In short, it runs like this: as §1
Series [15] concerns HUVEC. Briefly: Cytostatic activity against HUVEC assessed as decrease in metabolic activity at 1.5 uM after 24 hrs by MTT assay relative to control. In kind it is ADME, cell-based. Also noted: scale not given: the % may be the effect or the level left. Conditions: human. In short, it runs like this: as §1

Activity calls are given as the source filed them. No cut-off for these calls is given here.

Chain of Vascular endothelial growth factor receptor 1 (Homo sapiens) (P17948 whole entry): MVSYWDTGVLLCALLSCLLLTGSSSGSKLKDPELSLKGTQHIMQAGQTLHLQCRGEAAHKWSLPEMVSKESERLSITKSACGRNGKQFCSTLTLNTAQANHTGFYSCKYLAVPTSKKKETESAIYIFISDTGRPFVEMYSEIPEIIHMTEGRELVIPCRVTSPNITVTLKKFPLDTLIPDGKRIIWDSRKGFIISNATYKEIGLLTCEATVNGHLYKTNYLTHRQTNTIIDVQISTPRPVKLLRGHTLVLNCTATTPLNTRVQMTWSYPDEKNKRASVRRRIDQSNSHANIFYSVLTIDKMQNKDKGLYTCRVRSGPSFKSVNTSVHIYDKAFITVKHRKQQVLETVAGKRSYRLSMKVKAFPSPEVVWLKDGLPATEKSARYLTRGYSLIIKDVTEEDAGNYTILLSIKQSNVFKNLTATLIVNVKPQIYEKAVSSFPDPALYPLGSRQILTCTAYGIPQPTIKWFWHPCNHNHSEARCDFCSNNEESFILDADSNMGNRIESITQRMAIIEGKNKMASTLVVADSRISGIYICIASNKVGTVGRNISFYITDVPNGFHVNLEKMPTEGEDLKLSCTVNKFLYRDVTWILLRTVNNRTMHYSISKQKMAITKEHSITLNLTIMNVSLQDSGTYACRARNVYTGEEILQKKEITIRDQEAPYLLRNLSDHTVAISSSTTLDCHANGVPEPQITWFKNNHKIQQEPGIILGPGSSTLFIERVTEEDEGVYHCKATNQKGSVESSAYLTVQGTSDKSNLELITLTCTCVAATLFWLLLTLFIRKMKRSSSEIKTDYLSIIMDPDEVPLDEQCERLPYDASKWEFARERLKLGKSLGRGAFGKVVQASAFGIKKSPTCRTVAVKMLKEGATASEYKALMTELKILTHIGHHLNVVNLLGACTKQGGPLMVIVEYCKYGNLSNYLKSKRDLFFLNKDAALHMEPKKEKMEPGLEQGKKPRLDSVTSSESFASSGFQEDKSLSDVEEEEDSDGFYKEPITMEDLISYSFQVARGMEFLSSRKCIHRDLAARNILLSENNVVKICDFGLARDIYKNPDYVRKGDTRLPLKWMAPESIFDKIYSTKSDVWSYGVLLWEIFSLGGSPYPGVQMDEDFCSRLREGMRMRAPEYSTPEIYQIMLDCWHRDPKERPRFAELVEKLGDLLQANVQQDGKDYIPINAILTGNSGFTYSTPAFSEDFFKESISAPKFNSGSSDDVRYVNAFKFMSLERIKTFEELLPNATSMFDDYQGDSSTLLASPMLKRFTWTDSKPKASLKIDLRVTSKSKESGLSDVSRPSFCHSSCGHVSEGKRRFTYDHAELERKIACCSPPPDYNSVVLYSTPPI
T1 sequence (P35968 whole entry): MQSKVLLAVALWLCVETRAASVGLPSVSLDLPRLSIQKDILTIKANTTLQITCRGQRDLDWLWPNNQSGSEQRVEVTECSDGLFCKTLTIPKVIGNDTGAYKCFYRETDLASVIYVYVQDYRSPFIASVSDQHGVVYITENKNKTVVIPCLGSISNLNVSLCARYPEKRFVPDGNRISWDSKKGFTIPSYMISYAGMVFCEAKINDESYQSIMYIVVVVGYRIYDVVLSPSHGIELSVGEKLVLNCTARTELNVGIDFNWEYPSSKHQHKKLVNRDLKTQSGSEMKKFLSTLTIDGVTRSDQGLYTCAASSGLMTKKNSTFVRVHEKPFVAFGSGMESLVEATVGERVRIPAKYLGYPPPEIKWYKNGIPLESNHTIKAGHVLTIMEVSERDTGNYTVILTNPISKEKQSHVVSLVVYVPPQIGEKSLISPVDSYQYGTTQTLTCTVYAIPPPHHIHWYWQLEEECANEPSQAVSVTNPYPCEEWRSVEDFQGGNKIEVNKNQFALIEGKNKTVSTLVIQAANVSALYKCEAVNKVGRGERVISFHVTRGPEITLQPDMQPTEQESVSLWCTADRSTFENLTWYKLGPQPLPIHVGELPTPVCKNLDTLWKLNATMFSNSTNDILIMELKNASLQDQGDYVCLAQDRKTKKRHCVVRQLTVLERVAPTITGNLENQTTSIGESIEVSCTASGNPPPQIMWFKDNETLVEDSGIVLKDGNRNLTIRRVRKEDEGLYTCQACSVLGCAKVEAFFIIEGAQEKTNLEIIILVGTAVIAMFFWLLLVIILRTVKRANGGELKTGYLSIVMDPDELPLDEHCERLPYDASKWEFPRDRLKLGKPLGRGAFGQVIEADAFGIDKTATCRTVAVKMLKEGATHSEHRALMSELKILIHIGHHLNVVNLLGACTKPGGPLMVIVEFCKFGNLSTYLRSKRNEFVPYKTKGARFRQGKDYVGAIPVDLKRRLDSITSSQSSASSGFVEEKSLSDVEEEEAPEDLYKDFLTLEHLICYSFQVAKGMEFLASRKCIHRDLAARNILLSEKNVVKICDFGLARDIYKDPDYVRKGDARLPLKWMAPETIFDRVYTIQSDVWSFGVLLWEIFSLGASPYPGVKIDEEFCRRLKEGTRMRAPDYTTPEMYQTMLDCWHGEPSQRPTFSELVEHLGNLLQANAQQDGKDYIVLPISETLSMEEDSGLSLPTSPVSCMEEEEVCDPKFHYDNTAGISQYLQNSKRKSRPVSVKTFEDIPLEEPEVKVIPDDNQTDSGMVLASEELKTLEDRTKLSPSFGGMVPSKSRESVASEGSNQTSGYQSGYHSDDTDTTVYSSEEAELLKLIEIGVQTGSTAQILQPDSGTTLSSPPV
Chain of Epidermal growth factor receptor (Homo sapiens) (P00533 whole entry): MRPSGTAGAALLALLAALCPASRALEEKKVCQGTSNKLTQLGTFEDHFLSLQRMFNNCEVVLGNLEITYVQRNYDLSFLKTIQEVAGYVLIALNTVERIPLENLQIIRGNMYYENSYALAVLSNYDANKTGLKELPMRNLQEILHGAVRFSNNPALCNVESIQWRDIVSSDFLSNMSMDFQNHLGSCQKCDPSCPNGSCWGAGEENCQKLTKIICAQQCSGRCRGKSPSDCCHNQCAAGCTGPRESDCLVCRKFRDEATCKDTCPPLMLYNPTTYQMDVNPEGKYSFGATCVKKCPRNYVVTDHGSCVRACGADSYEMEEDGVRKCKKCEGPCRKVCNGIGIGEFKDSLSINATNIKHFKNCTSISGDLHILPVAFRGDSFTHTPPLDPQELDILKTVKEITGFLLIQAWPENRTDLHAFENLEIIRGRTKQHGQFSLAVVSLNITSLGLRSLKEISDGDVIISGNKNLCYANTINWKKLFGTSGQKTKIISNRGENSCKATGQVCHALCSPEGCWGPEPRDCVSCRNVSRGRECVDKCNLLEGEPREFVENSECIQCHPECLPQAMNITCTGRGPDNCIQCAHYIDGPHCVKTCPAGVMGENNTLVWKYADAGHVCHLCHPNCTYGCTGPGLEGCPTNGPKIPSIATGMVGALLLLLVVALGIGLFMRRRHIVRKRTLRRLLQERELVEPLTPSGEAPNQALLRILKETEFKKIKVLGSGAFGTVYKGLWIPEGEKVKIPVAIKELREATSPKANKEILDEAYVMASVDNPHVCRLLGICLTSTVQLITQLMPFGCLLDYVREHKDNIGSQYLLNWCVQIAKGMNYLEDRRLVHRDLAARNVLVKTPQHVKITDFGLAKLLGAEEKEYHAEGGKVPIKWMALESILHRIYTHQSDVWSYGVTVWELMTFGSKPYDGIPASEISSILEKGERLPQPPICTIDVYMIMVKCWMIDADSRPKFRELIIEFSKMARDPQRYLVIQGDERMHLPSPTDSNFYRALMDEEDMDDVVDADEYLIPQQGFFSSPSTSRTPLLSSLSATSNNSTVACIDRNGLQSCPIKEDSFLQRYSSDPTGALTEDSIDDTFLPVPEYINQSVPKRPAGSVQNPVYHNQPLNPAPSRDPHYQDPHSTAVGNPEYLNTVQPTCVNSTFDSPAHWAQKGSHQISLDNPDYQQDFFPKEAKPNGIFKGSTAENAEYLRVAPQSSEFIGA
Chain of Tyrosine-protein kinase transmembrane receptor ROR2 (Homo sapiens) (Q01974 whole entry): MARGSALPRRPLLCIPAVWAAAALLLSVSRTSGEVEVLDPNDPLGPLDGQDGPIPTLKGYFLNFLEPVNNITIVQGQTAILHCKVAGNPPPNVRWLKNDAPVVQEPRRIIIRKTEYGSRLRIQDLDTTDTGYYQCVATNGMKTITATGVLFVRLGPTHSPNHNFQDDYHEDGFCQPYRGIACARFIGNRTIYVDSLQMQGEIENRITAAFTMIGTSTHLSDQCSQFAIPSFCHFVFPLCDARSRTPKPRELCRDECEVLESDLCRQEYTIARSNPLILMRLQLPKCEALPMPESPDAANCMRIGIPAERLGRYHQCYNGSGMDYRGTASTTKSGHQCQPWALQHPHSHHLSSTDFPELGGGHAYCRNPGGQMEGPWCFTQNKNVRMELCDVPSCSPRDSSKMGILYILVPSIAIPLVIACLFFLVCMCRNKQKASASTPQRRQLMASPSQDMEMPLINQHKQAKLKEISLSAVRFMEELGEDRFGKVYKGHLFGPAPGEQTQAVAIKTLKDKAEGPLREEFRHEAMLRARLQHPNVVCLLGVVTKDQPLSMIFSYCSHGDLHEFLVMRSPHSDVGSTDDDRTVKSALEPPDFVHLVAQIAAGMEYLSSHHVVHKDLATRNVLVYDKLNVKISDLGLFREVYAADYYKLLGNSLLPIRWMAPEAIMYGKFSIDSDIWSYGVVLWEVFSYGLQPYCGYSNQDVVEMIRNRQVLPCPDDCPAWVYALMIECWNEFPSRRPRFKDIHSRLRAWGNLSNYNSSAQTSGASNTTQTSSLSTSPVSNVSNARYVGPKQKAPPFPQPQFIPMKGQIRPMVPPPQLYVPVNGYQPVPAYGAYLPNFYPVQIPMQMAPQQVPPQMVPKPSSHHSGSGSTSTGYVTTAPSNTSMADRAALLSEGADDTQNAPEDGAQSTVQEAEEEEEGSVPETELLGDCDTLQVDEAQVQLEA

On to `O=c1[nH]c(CN2CCCCC2)nc2cc(-c3cn(Cc4ccccc4)c4ccccc34)sc12` [listing 1 of 2 here], for which the IC50 (in general, the concentration at which inhibition is half-maximal) in series [1] was 2250 nM.
On to `CCN(CC)CCNC(=O)c1c(C)[nH]c(/C=C2\C(=O)Nc3ccc(F)cc32)c1C` [SUNITINIB], for which, in the series with HUVEC [2], the EC50 (in general, the concentration needed to bring the measured effect to its halfway point) is 645 nM. The inhibition entry in [3] was “Active”.
For `O=c1[nH]c(CN2CCCCC2)nc2cc(-c3cn(Cc4ccccc4)c4ccccc34)sc12` [listing 2 of 2 here], the inhibition result in series [4], in [5], in series [6], in series [7], in series [8] and in series [9] was “Active” each time. The inhibition result in [10] and in series [11] was “Active” throughout.
Turning to `O=C(O)C(O)C(O)C(=O)O.O=c1[nH]c(CN2CCCCC2)nc2cc(-c3cn(Cc4ccccc4)c4ccccc34)sc12`, the 50% effective concentration (EC50) amounted to 12000 nM in the series on HUVEC [12] (Homo sapiens, HUVEC) and 31 nM with HUVEC [2]. For the same compound, the Activity entry in the series with HUVEC [12] (human, huvec) is “Dose-dependent effect”; with HUVEC [13], “Non-toxic”; with HUVEC [14] it was 51%; with HUVEC [15], 9%.
